Experimental data as given in article PMC7909006 (Clinical cancer research : an official journal of the …, 2020).

How the values were obtained:
[1] = test system: serum cytokines (IL-10, IL-12p70, IL-6, MCP-1, M-CSF); test: Pharmacodynamics: serum cytokine analysis, fold change from Day 1; type: in vivo, human
[2] = adults; cited from earlier work
[3] = Phase I safety and tolerability: adverse events; type: in vivo
[4] = test system: peripheral blood immune cells; test: Pharmacodynamics: fold change in peripheral blood; type: in vivo, human
In short: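 Complete blood counts, including absolute monocyte count, were taken as safety labs before treatment, mid-C1, before C2–C9, then every other cycle and at end of therapy. Patients took the oral agent once daily on a continuous 28-day cycle, dosed by BSA at 400, 600 or 800 mg/m2.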

## FC(F)(F)c1ccc(CNc2ccc(Cc3c[nH]c4ncc(Cl)cc34)cn2)cn1 [Pexidartinib]
[1]; 27–29 Days from C1, N=8
  IL-6 serum, Med. Fold Change (95% CI) from Day 1: 0.98 (0.64, 2.39)
  IL-10 serum, Med. Fold Change (95% CI) from Day 1: 1.22 (0.81, 1.30)
  IL-12p70 serum, Med. Fold Change (95% CI) from Day 1: 0.86 (0.66, 1.05)
  M-CSF serum, Med. Fold Change (95% CI) from Day 1: 4.52 (2.40, 13.3)
  MCP-1 serum, Med. Fold Change (95% CI) from Day 1: 1.27 (1.11, 1.54)
[1]; 400, 600, 800 mg/m^2 DLs
  Target inhibition (CSF1 levels elevated, AMC levels decreased): seen at all DLs
[2]
  Median terminal half-life: 16.8 h
[3]; human, in vivo, 28 days
  Recommended phase II dose (RP2D), BSA based: 800 mg/m^2/day
[3]; in vivo
  Dose-limiting toxicities (DLT): No DLTs
[3]; in vivo, po
  Tolerability: well tolerated
[3]; up to 800 mg/m^2/dose
  Maximum tolerated dose (MTD): not reached
[4]; 6–8 Days from C1, N=9
  Absolute Immature Granulocyte, Med. Fold Change (95% CI) from Day 1: 0.50 (0.10, 1.00)
  Immature granulocytes, Med. Fold Change (95% CI) from Day 1: 0.50 (0.08, 0.67)
[4]; 6–8 Days from C1, N=10
  Absolute Eosinophil Count, Med. Fold Change (95% CI) from Day 1: 0.76 (0.50, 1.07)
  Eosinophils %, Med. Fold Change (95% CI) from Day 1: 0.78 (0.55, 1.04)
[4]; 6–8 Days from C1, N=12
  Absolute Basophil Count, Med. Fold Change (95% CI) from Day 1: 0.92 (0.50, 1.00)
  Basophils %, Med. Fold Change (95% CI) from Day 1: 0.95 (0.50, 1.13)
[4]; 6–8 Days from C1, N=13
  Absolute Lymphocyte Count, Med. Fold Change (95% CI) from Day 1: 0.97 (0.68, 1.20)
  Absolute Monocyte Count, Med. Fold Change (95% CI) from Day 1: 0.58 (0.35, 0.81)
  Absolute Neutrophil Count, Med. Fold Change (95% CI) from Day 1: 0.90 (0.77, 1.26)
  Hemoglobin (Hgb), Med. Fold Change (95% CI) from Day 1: 1.03 (0.97, 1.08)
  Lymphocytes %, Med. Fold Change (95% CI) from Day 1: 0.96 (0.81, 1.29)
  Monocytes %, Med. Fold Change (95% CI) from Day 1: 0.60 (0.40, 0.87)
  Neutrophils % + bands, Med. Fold Change (95% CI) from Day 1: 1.08 (0.96, 1.13)
  Platelet Count, Med. Fold Change (95% CI) from Day 1: 1.10 (0.84, 1.17)
  White blood cell (WBC), Med. Fold Change (95% CI) from Day 1: 0.89 (0.78, 1.07)
[4]; 14–16 Days from C1, N=9
  Absolute Immature Granulocyte, Med. Fold Change (95% CI) from Day 1: 0.50 (0.19, 1.00)
  Immature granulocytes, Med. Fold Change (95% CI) from Day 1: 0.46 (0.30, 0.67)
[4]; 14–16 Days from C1, N=11
  Absolute Basophil Count, Med. Fold Change (95% CI) from Day 1: 0.67 (0.50, 1.00)
  Absolute Eosinophil Count, Med. Fold Change (95% CI) from Day 1: 1.00 (0.81, 1.27)
  Basophils %, Med. Fold Change (95% CI) from Day 1: 0.83 (0.50, 1.13)
  Eosinophils %, Med. Fold Change (95% CI) from Day 1: 0.97 (0.92, 1.53)
[4]; 14–16 Days from C1, N=13
  Absolute Lymphocyte Count, Med. Fold Change (95% CI) from Day 1: 0.88 (0.73, 1.03)
  Absolute Monocyte Count, Med. Fold Change (95% CI) from Day 1: 0.56 (0.40, 0.89)
  Absolute Neutrophil Count, Med. Fold Change (95% CI) from Day 1: 0.96 (0.64, 1.15)
  Hemoglobin (Hgb), Med. Fold Change (95% CI) from Day 1: 0.97 (0.91, 1.00)
  Lymphocytes %, Med. Fold Change (95% CI) from Day 1: 0.92 (0.87, 1.25)
  Monocytes %, Med. Fold Change (95% CI) from Day 1: 0.67 (0.52, 0.89)
  Neutrophils % + bands, Med. Fold Change (95% CI) from Day 1: 1.08 (0.96, 1.13)
  Platelet Count, Med. Fold Change (95% CI) from Day 1: 0.97 (0.83, 1.13)
  White blood cell (WBC), Med. Fold Change (95% CI) from Day 1: 0.85 (0.65, 1.06)
[4]; 27–29 Days from C1, N=6
  Absolute Immature Granulocyte, Med. Fold Change (95% CI) from Day 1: 0.20 (0.00, 2.50)
  Immature granulocytes, Med. Fold Change (95% CI) from Day 1: 0.24 (0.00, 2.00)
[4]; 27–29 Days from C1, N=8
  Absolute Eosinophil Count, Med. Fold Change (95% CI) from Day 1: 0.63 (0.31, 5.37)
  Eosinophils %, Med. Fold Change (95% CI) from Day 1: 0.76 (0.48, 4.19)
[4]; 27–29 Days from C1, N=9
  Absolute Basophil Count, Med. Fold Change (95% CI) from Day 1: 0.33 (0.00, 0.67)
  Basophils %, Med. Fold Change (95% CI) from Day 1: 0.22 (0.00, 0.83)
[4]; 27–29 Days from C1, N=10
  Absolute Lymphocyte Count, Med. Fold Change (95% CI) from Day 1: 0.86 (0.60, 1.21)
  Absolute Monocyte Count, Med. Fold Change (95% CI) from Day 1: 0.64 (0.26, 0.88)
  Absolute Neutrophil Count, Med. Fold Change (95% CI) from Day 1: 0.70 (0.46, 1.66)
  Hemoglobin (Hgb), Med. Fold Change (95% CI) from Day 1: 1.03 (0.95, 1.13)
  Lymphocytes %, Med. Fold Change (95% CI) from Day 1: 1.28 (0.47, 1.95)
  Monocytes %, Med. Fold Change (95% CI) from Day 1: 0.84 (0.26, 1.06)
  Neutrophils % + bands, Med. Fold Change (95% CI) from Day 1: 0.97 (0.78, 1.30)
  Platelet Count, Med. Fold Change (95% CI) from Day 1: 0.94 (0.79, 1.18)
  White blood cell (WBC), Med. Fold Change (95% CI) from Day 1: 0.81 (0.58, 1.28)
